Bioassay records deposited in PubChem BioAssay by several laboratories.
Most compounds without a hit are left out; they make up all but 6.4% or so of the library.
TbMetRS inhib: Trypanosoma brucei MetRS inhibition; purified T. brucei MetRS, ATP depletion, Kinase-Glo luminescence; inhibition, % at 11.9 µM; 0.4% of 360,000 active; AID 624268;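 active = inhibition above a per-plate cutoff of the control wells' mean inhibition plus 3 SD, cut at about 5.5% in these data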;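 also: 0% = DMSO wells median and 100% = median of wells with control inhibitor compound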
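Material – parasite MetRS enzyme · Medium – HEPES-MgCl2-KCl buffer plus DTT, spermine, BSA, pyrophosphatase · Reagent – ATP, methionine and E. coli bulk tRNA substrates · Times – 15 min enzyme-compound preincubation, 2 h reaction, 10 min detection, 25 °C · Measured by – luminescence of leftover ATP · Evaluation – percent inhibition relative to median high and low control wells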
MPTP inh: blocks calcium-induced mitochondrial swelling | 1.4% of 360,000 active | isolated mouse mitochondria, Ca2+ swelling absorbance, 30 min | inhibition, % at 10 µM;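 active = inhibition of 50% or more, scaled per plate between neutral and stimulator controls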;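 also: 0% = DMSO wells given calcium and 100% = 1 mM EGTA wells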
EBV gp42 block: EBV gp42 inhibition | inhibition, % (tested at 21.74 µM) | Fluorescence polarization binding assay, mP read-out | Q1HVG2 | AID 1085 | 0.42% of 220,000 active; in the data active = inhibition above about 50%
Target sequence (Q1HVG2 whole entry, looked up): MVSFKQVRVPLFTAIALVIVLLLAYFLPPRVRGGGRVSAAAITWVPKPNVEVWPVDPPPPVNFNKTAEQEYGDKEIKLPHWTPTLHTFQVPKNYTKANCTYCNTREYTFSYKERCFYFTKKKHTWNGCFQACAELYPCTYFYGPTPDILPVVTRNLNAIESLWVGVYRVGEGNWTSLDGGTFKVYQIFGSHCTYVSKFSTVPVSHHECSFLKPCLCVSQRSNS
WT yeast gro inh: growth inhibition of WT yeast, mitochondrial fusion screen | mitochondrial fusion phenotypic screen, WT strain | inhibition, % at 10 µM | 2.1% of 190,000 active; in the data active = inhibition above about 58%; tested in S. cerevisiae
CHOP inhibitor: blocks CHOP induction under ER stress | CHO-K1 CHOP-promoter luciferase, tunicamycin-induced, 15-18 h | inhibition, % at 10 µM | 3.8% of 220,000 active | AID 2732;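 active = compounds that reduced the stress-induced luciferase reporter signal by more than about 70% of percent inhibition, limit read from the data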;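 also: 0% = tunicamycin plus vehicle and 100% = wells without tunicamycin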
GRIN3A LBD mod: modulates the human NR3A ligand-binding domain; 2.5% of 340,000 active; Tm shift relative to glycine control, % at 25 µM; NR3A LBD differential scanning fluorimetry, Tm shift; 0% = protein alone, 100% = glycine-bound protein;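 active = melting temperature shift of at least 10% of the positive control shift, at one fixed dose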
TbMetRS confirm: Trypanosoma brucei MetRS inhibition confirmed. shares compounds with TbMetRS inhib. T. brucei MetRS enzyme, luminescence (ATP depletion). AID 624412. 93% of 1,400 active. inhibition, % at 11.9 µM; in the data active = inhibition above about 7%
Jurkat cytotox: Jurkat T cell cytotoxicity for MetRS hits. shares compounds with TbMetRS inhib. Jurkat cells viability, ATP luminescence. inhibition, % at 8.3 µM. 12% of 1,400 active. AID 624413; in the data active = inhibition above about 15%;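 also: 0% = vehicle and 100% = reference inhibitor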
Tb MetRS inh FP: orthogonal test for Trypanosoma brucei MetRS inhibitors. shares compounds with TbMetRS inhib. purified T. brucei MetRS, fluorescence polarization. inhibition, % at 11.9 µM. 44% of 1,400 active; in the data active = inhibition above about 17%;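 also: 0% = vehicle wells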
The depositor's hits bear a star; · = no result shown.

SMILES | TbMetRS inhib | MPTP inh | EBV gp42 block | WT yeast gro inh | CHOP inhibitor | GRIN3A LBD mod | TbMetRS confirm | Jurkat cytotox | Tb MetRS inh FP
COCCNC(=O)CSc1nc2cc(OC)c(OC)cc2c(=O)n1Cc1ccc(OC)cc1 | 0 | -1 | -22 | 27 | 14 | 0 | · | · | ·
O=C(NCc1ccc2c(c1)OCO2)C1CC(=O)N(c2ccc(Cl)cc2)C1 (stereo not drawn) | 8.9* | -1 | · | · | · | 0 | 16* | 2 | 8
CCOC(=O)N1CCN(Cc2ccc(O)c3ncccc23)CC1 | · | · | -15 | -18 | 7 | -3 | · | · | ·
O=C(NCc1cc(Cl)cc(Cl)c1)c1ccc2nc([C@@H]3O[C@H](CO)[C@@H](O)[C@H]3O)[nH]c2c1 | 11* | 0 | · | · | · | · | 45* | -2 | 25*
CC1=Nc2ccccc2/C1=C/c1c(N)n2c(S(=O)(=O)C(C)C)nsc2nc1=O | 0 | 2 | -5 | -8 | 13 | 9 | · | · | ·
Cc1cccc(NC(=O)c2ccc3c(c2)OCCO3)c1C | 0 | 0 | · | · | · | 0 | · | · | ·
O=C(N/N=C/c1sc(N2CCOCC2)nc1-c1ccccc1)c1ccccc1Cl | -2 | -2 | 7 | 6 | 28 | -3 | · | · | ·
CCOCCOC(=O)c1cccc(NC(=O)OCC)c1 | -1 | -1 | -6 | · | 19 | 2 | · | · | ·
COC(=O)C1=C(N)Oc2cc(C)n(Cc3cccnc3)c(=O)c2C1c1cc(OC)ccc1OC (stereo not drawn) | 40* | -7 | -8 | -3 | -9 | 1 | 6.1* | 2 | 4
CCN1C(=O)c2ccccc2Sc2ccc(C(=O)NCCCN3CCCCC3)cc21 | 0 | -1 | · | · | · | 2 | · | · | ·
CCCS(=O)(=O)NC(=O)C1(C)CCCN(C(=O)c2ccc(C(F)(F)F)cc2)C1 (stereo not drawn) | 0 | -1 | · | · | · | · | · | · | ·
COc1cc(OC)cc(C(=O)N2CCN=C2SCc2cccnc2)c1 | 0 | 0 | -8 | 4 | 42 | -2 | · | · | ·
COc1ccccc1NC(=O)NCCN1C(=O)C2C3C=CC(C3)C2C1=O (stereo not drawn) | -1 | -3 | -1 | 11 | 29 | -2 | · | · | ·
Cc1ccc2[nH]c3nc(SCC#N)nnc3c2c1 | 2 | -1 | · | · | · | 1 | · | · | ·
O=C1CCCN1CCCNc1ncnc2c1[nH]c1ccc(Cl)cc12 | 62* | 0 | 3 | 10 | 1 | -4 | 71* | 4 | 51*
CC1CCC(C(C)C)C(=O)/C1=C/c1ccc(N)cc1 (stereo not drawn) | 1 | 1 | 1 | · | 17 | -1 | · | · | ·
Cc1ccc2[nH]c(=O)c(CN(CCN3CCOCC3)C(=O)Nc3ccc(F)cc3)cc2c1 | 5.9* | -3 | -22 | -3 | -16 | 0 | 9.1* | 3 | 0
CCOC(=O)/C(C#N)=C/c1ccc(OCC(=O)Nc2ccc(C)c(C)c2)c(OC)c1 | 0 | -1 | -13 | -4 | 40 | -1 | · | · | ·
Clc1ccc2[nH]c3c(NCCCN4CCOCC4)ncnc3c2c1 | 45* | 2 | -11 | 1 | -6 | 2 | 56* | 6 | 48*
CN(CC(=O)Nc1cccc(F)c1)C(=O)c1ccc(-c2ccc(Cl)cc2)o1 | 21* | 0 | · | · | · | -1 | 39* | -10 | 24*
NC(=O)CSc1nnc(Cc2csc(Nc3ccccc3)n2)n1Cc1ccccc1 | 9.0* | 1 | -2 | 4 | 15 | -2 | 16* | 2 | 1
N#CC(=C(O)CN1CCN(c2ccccc2F)CC1)c1nc(-c2ccccc2)cs1 | 0 | 9 | · | · | · | -1 | · | · | ·
CCCCCCN1C[C@H](O)[C@@H](n2cc(C3CC3)nn2)C[C@@H]1c1ccc(C)cc1 | -1 | -1 | · | · | · | · | · | · | ·
CCCCN1C[C@H](c2ccc(OC)cc2)[C@@H](CC(=O)Nc2ccc(Br)cc2)C1=O | 45* | -1 | · | · | · | · | 68* | 9 | 34*
Cc1ccc2[nH]c3c(NCCN4CCOCC4)ncnc3c2c1 | 11* | -1 | -3 | 12 | -21 | 2 | 22* | 4 | 8
COc1ccc(N=C2SC(C(=O)Nc3ccc4c(c3)OCO4)CC(=O)N2C)cc1 (stereo not drawn) | 0 | -3 | -1 | 1 | 39 | -2 | · | · | ·
